The structures appear in SMILES notation. Activity calls are given as the source filed them. No cut-off for these calls is given here.

For series [1], the system named is MCF7. Briefly: Cytotoxicity against human MCF7 cells. The format is functional. A digest of the protocol:
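MTT viability: 10,000 cells/well, 48 h exposure to increasing concentrations, MTT 2.5 mg/mL for 6 h at 37 °C, NP-40/HCl solubilization, absorbance 570 nm. MCF-7 in DMEM with 10% FBS; MCF-10A normal cells run alongside. LC50 from three independent experiments.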

Series [2] in a line: Induction of glutathione reactivity in pH 7.4 PBS buffer assessed as compound formation at 10 mM Andrographolide-14a-O iodoacetate and 10 mM GSH at 50 degC incubated for 8 hrs under argon atmosphere by reverse phase HPLC method. The format is physicochemical. To be noted: pH 7.4, 8 h, 10000 µM. Summed up: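 Ethanolic compound and GSH added to PBS, final 10 mM each with buffer at 2 mM, heated at 50 °C for 8 h.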

Series [3] deals with HEK293. The series is described as follows: Induction of apoptosis in HEK293 cells assessed as apoptotic nuclei formation at 10 uM after 48 hrs by DAPI staining based fluorescence microscopy. The format is functional, cell-based. Particulars: Homo sapiens.
Series [4] has as its system HEK293. The series is described as follows: Induction of cell death in HEK293 cells at 15 to 20 uM after 48 hrs by DAPI staining based fluorescence microscopy. Type of series: functional. Particulars: Homo sapiens.
For series [5], the system named is HEK293. The series is described as follows: Induction of apoptosis in HEK293 cells at 5 to 20 uM after 48 hrs by DAPI staining based fluorescence microscopy. To be noted: Homo sapiens. Type of series: functional, cell-based.
The subject of series [6] is HEK293. Briefly: Cytotoxicity against HEK293 cells after 48 hrs by MTT assay. To be noted: Homo sapiens, HEK293, 48 h; read-out: LC50 (the source's name). The format is functional. Summed up: (§1)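 Cells seeded at 10,000 per well and exposed to increasing compound concentrations for 48 h. After a PBS wash, MTT (2.5 mg/mL) was added for 6 h at 37 °C, then detergent (10% NP-40, 4 mM HCl), and absorbance was read at 570 nm. LC50 is the concentration causing 50% cell death. Values are means of three independent experiments.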
For orientation: Formazan colour is commonly taken as a measure of viable cells.

The subject of series [7] is Vero. The series is described as follows: Cytotoxicity against african green monkey Vero cells after 48 hrs by MTT assay. The format is cell-based. To be noted: chlorocebus sabaeus. A digest of the protocol:
as §1

The subject of series [8] is MCF7. The series is described as follows: Cytotoxicity against human MCF7 cells after 48 hrs by MTT assay. The format is functional. Particulars: MCF7, 48 h, read-out: LC50 (the source's name). Summed up:
as §1

A short description of series [9]: Cytotoxicity against human MCF10A cells after 48 hrs by MTT assay. Particulars: mcf-10a. The format is cell-based. A digest of the protocol:
as §1

The nature of series [10]: Retention time of the compound by HPLC method. Type of series: physicochemical.
For series [11], the system named is HEK293. The series is described as follows: Induction of apoptosis in HEK293 cells at 5 uM after 48 hrs by propidium iodide staining based flow cytometry (reference value: 24.26 +/- 0.8%). Type of series: functional, Homo sapiens. A general note: Flow cytometry measures light scatter and fluorescence of single cells or particles in a stream.
Series [12] relates to HEK293. The series is described as follows: Induction of apoptosis in HEK293 cells at 10 uM after 48 hrs by propidium iodide staining based flow cytometry (reference value: 24.26 +/- 0.8%). The format is functional, Homo sapiens.
Series [13] relates to HEK293. Briefly: Induction of apoptosis in HEK293 cells at 15 uM after 48 hrs by propidium iodide staining based flow cytometry (reference value: 24.26 +/- 0.8%). Type of series: functional, Homo sapiens.
In series [14] the test system is HEK293. The series is described as follows: Induction of apoptosis in HEK293 cells at 20 uM after 48 hrs by propidium iodide staining based flow cytometry (reference value: 24.26 +/- 0.8%). Type of series: functional, Homo sapiens.
Series [15] has as its system HEK293. The series is described as follows: Induction of cell cycle arrest in HEK293 cells assessed as accumulation at G1 phase at 5 uM after 48 hrs by propidium iodide staining based flow cytometry (reference value: 53.21 +/- 0.8%). The format is functional, Homo sapiens.
The test system of series [16] is HEK293. Briefly: Induction of cell cycle arrest in HEK293 cells assessed as accumulation at G1 phase at 10 uM after 48 hrs by propidium iodide staining based flow cytometry (reference value: 53.21 +/- 0.8%). The format is functional, Homo sapiens.
Series [17] concerns HEK293. Briefly: Induction of cell cycle arrest in HEK293 cells assessed as accumulation at G1 phase at 15 uM after 48 hrs by propidium iodide staining based flow cytometry (reference value: 53.21 +/- 0.8%). Type of series: functional, Homo sapiens.
In series [18] the test system is HEK293. Briefly: Induction of cell cycle arrest in HEK293 cells assessed as accumulation at G1 phase at 20 uM after 48 hrs by propidium iodide staining based flow cytometry (reference value: 53.21 +/- 0.8%). The format is functional, Homo sapiens.
Series [19] concerns HEK293. The series is described as follows: Induction of cell cycle arrest in HEK293 cells assessed as accumulation at S phase at 5 uM after 48 hrs by propidium iodide staining based flow cytometry (reference value: 19.9 +/- 0.5%). Type of series: functional, Homo sapiens.
Series [20] concerns HEK293. Briefly: Induction of cell cycle arrest in HEK293 cells assessed as accumulation at S phase at 10 uM after 48 hrs by propidium iodide staining based flow cytometry (reference value: 19.9 +/- 0.5%). Type of series: functional, Homo sapiens.
The test system of series [21] is HEK293. The series is described as follows: Induction of cell cycle arrest in HEK293 cells assessed as accumulation at S phase at 15 uM after 48 hrs by propidium iodide staining based flow cytometry (reference value: 19.9 +/- 0.5%). The format is functional, Homo sapiens.
The subject of series [22] is HEK293. The series is described as follows: Induction of cell cycle arrest in HEK293 cells assessed as accumulation at S phase at 20 uM after 48 hrs by propidium iodide staining based flow cytometry (reference value: 19.9 +/- 0.5%). Type of series: functional, Homo sapiens.
Series [23] deals with HEK293. The series is described as follows: Induction of cell cycle arrest in HEK293 cells assessed as accumulation at G2/M phase at 5 uM after 48 hrs by propidium iodide staining based flow cytometry (reference value: 2.63 +/- 0.7%). Type of series: functional, Homo sapiens.
Series [24] concerns HEK293. The series is described as follows: Induction of cell cycle arrest in HEK293 cells assessed as accumulation at G2/M phase at 10 uM after 48 hrs by propidium iodide staining based flow cytometry (reference value: 2.63 +/- 0.7%). The format is functional, Homo sapiens.
Series [25] deals with HEK293. The series is described as follows: Induction of cell cycle arrest in HEK293 cells assessed as accumulation at G2/M phase at 15 uM after 48 hrs by propidium iodide staining based flow cytometry (reference value: 2.63 +/- 0.7%). The format is functional, Homo sapiens.
Series [26] deals with HEK293. The series is described as follows: Induction of cell cycle arrest in HEK293 cells assessed as accumulation at G2/M phase at 20 uM after 48 hrs by propidium iodide staining based flow cytometry (reference value: 2.63 +/- 0.7%). Type of series: functional, Homo sapiens.
Series [27] relates to HEK293. The series is described as follows: Induction of apoptosis in HEK293 cells at 20 uM after 48 hrs by propidium iodide staining based flow cytometry relative to untreated control. Type of series: functional, Homo sapiens.
In series [28] the test system is HEK293. Briefly: Increase in caspase-3 expression in HEK293 cells at LC50 level after 48 hrs by immunocytochemistry. Type of series: functional, cell-based. Particulars: Homo sapiens.
For series [29], the target named is T1, Nuclear factor NF-kappa-B complex (Homo sapiens) (UniProt Q00653+P19838+Q04206). Briefly: Inhibition of NFkappaB (unknown origin) expressed in HEK293 cells assessed as reduction in transcriptional activity after 48 hrs by luciferase reporter gene assay. Type of series: cell-based. Summed up:
(§2)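 HEK-293 at 70% confluence transfected by calcium phosphate with NF-kB luciferase ([…]) and b-Gal ([…]) plasmids, 6–8 h, then fresh serum medium 12 h; treated 48 h, lysed, luciferase read and normalized to b-galactosidase. Three independent experiments.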
Background: A reporter such as luciferase makes a cellular process visible.

Series [30] addresses T1, Nuclear factor NF-kappa-B complex (Homo sapiens). Briefly: Inhibition of NFkappaB (unknown origin) expressed in HEK293 cells assessed as reduction in transcriptional activity at 10 uM after 48 hrs by luciferase reporter gene assay. Type of series: cell-based. A digest of the protocol: as §2
For series [31], the system named is HEK293. Briefly: Increase in Bax expression in HEK293 cells at LC50 level after 48 hrs by Western blot method. Type of series: functional, cell-based. Particulars: Homo sapiens.
For series [32], the system named is HEK293. The series is described as follows: Reduction in Bcl-xL expression in HEK293 cells at LC50 level after 48 hrs by Western blot method. Particulars: Homo sapiens. Type of series: functional, cell-based.
Series [33] has as its system HEK293. Briefly: Increase in PARP cleavage in HEK293 cells at LC50 level after 48 hrs by Western blot method. Particulars: Homo sapiens. The format is functional, cell-based.
Series [34] concerns HEK293. Briefly: Increase in p53 expression in HEK293 cells at LC50 level after 48 hrs by Western blot method. The format is functional, cell-based. Particulars: Homo sapiens.
In series [35] the test system is HEK293. Briefly: Reduction in NFkappaB expression in HEK293 cells at LC50 level after 48 hrs by Western blot method. Particulars: Homo sapiens. Type of series: functional, cell-based.
The subject of series [36] is HEK293. The series is described as follows: Increase in Bax expression in p53 deficient HEK293 cells at LC50 level after 48 hrs by Western blot method. Type of series: functional, cell-based. Particulars: Homo sapiens.
The subject of series [37] is HEK293. Briefly: Reduction in Bcl-xL expression in p53 deficient HEK293 cells at LC50 level after 48 hrs by Western blot method. Type of series: functional, cell-based. Particulars: Homo sapiens.
For series [38], the system named is HEK293. Briefly: Increase in PARP cleavage in p53 deficient HEK293 cells at LC50 level after 48 hrs by Western blot method. The format is functional, cell-based. Particulars: Homo sapiens.
Series [39] deals with HEK293. The series is described as follows: Increase in p53 expression in p53 deficient HEK293 cells at LC50 level after 48 hrs by Western blot method. Particulars: Homo sapiens. Type of series: functional, cell-based.
For series [40], the system named is HEK293. Briefly: Reduction in NFkappaB expression in p53 deficient HEK293 cells at LC50 level after 48 hrs by Western blot method. The format is functional, cell-based. Particulars: Homo sapiens.
The nature of series [41]: Binding affinity to GC-28 DNA (unknown origin) minor groove by DAPI staining based spectrophotometry. A digest of the protocol:
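DAPI–DNA complex fluorescence read at 460 nm emission band; test compound added to the preformed complex and loss of fluorescence followed.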

T1 sequence (P19838 whole entry, looked up): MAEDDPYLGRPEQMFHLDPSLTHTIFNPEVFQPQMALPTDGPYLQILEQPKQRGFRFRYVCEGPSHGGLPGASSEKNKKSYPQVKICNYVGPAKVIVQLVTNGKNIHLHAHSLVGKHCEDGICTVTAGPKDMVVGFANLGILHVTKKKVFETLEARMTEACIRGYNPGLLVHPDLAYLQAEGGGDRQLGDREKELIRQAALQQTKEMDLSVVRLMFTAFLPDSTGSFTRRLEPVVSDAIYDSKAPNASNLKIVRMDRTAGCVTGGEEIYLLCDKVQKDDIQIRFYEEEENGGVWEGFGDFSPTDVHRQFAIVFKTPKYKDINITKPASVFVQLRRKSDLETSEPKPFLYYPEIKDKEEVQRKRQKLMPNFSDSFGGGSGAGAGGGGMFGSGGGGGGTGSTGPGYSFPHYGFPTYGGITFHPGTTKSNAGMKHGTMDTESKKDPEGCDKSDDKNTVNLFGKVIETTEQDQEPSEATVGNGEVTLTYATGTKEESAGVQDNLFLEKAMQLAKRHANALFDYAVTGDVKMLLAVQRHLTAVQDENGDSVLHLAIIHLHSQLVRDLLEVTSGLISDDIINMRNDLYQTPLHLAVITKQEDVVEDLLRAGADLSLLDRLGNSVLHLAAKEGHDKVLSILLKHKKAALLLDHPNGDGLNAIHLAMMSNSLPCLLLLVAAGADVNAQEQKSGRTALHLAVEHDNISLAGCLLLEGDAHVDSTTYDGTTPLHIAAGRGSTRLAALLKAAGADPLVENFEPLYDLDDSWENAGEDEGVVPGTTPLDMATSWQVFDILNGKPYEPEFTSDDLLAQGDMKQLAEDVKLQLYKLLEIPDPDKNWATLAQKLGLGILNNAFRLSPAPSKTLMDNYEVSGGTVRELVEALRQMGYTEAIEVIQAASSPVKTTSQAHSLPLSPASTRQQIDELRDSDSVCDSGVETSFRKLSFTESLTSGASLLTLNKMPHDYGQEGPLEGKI
T1 sequence (Q00653 whole entry, looked up): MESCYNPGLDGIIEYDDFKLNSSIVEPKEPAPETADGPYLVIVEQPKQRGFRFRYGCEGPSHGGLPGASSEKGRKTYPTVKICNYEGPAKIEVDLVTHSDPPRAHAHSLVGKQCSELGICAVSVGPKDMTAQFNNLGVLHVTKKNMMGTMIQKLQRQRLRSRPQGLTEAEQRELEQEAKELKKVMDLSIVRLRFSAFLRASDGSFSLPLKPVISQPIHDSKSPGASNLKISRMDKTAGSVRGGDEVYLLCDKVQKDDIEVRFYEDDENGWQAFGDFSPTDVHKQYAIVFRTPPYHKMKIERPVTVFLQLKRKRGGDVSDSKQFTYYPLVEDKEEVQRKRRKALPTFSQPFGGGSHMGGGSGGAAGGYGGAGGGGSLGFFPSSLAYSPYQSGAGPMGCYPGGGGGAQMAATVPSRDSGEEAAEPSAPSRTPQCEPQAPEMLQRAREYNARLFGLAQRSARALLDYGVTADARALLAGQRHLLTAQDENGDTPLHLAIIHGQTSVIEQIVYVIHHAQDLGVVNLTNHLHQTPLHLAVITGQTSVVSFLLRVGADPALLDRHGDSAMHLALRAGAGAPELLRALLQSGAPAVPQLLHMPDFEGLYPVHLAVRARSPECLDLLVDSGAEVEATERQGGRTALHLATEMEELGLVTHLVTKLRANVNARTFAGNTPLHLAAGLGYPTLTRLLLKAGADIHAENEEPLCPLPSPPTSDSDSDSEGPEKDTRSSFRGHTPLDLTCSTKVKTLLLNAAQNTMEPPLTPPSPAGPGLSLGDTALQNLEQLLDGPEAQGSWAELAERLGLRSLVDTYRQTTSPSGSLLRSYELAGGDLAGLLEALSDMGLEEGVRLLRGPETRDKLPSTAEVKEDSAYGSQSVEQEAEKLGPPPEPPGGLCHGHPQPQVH
T1 sequence (Q04206 whole entry, looked up): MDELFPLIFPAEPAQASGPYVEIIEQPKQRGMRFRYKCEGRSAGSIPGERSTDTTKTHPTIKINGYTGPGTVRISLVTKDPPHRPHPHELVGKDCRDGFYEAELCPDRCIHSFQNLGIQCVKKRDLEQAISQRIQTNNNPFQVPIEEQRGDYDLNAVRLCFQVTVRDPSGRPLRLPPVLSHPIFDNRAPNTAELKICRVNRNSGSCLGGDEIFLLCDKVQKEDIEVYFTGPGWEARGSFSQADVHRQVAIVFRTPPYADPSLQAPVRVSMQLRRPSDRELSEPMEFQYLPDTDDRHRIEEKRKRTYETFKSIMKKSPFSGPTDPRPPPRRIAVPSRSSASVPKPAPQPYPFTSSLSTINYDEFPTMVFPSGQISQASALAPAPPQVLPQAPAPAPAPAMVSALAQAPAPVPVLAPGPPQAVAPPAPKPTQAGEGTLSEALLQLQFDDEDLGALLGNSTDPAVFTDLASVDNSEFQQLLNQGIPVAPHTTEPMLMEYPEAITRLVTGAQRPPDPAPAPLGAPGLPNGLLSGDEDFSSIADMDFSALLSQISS

Regarding `C=C1CC[C@@H]2[C@](C)(CO)[C@H](O)CC[C@@]2(C)[C@@H]1C/C=C1/C(=O)OC[C@H]1OC(C)=O`, halving of growth in [1] (GI50) required 5.49 µM.
For `C=C1CC[C@@H]2[C@](C)(CO)[C@H](O)CC[C@@]2(C)[C@@H]1CC(SC[C@H](NC(=O)CC[C@H](N)C(=O)O)C(=O)NCC(=O)O)C1=CCOC1=O` (single isomer, unassigned; diastereomer 1), the Drug metabolism result in series [2] is “metabolite_detected”.
As to `C=C1CC[C@@H]2[C@](C)(CO)[C@H](O)CC[C@@]2(C)[C@@H]1C/C=C1/C(=O)OC[C@H]1OC(=O)CBr`, the outcome in series [3], in series [4], in [28], in [31], in series [32] and in series [33] was Active. Also, the result in series [34], in series [35] and in series [41] was Active. For the same compound, the Activity result was “Dose-dependent effect” in [5]; 60.44% in [11]; 67.33% in series [12]; 76.62% in series [13]; 88.84% in series [14]; 25.16% in [15]. For the same compound, the Activity was 19.57% in [16]; 14.98% in series [17]; 9.01% in [18]; 10.44% in [19]; 10.28% in series [20]; 6.69% in [21]. Also, the Activity in series [22] was 1.57%; in [23], 3.96%; in series [24] it was 2.82%; in series [25] it was 1.71%; in series [26], 0.58%. The CC50 in series [6] came to 12 µM; in series [8], 8.4 µM. For the same compound, the LC50 (usually the concentration lethal to half of the exposed cells or organisms) in series [7] was 45 µM; in [9], more than 40 µM. Further, in series [10], the Retention_time is given as 24.5 min. Also, the “fold change (FC)” value in series [27] is more than 4; in series [30] it was 5. For the same compound, the inhibition result in series [29] is “Dose-dependent effect”. Moreover, the result in series [36], in [37], in series [38], in series [39] and in series [40] was inactive.

The values above are taken from ChEMBL document CHEMBL3352171, “Synthesis and biological evaluation of andrographolide analogues as anti-cancer agents” (Eur J Med Chem, 2014).
